Assay outcomes: PubChem, several laboratories
Most compounds without a hit are left out; they make up all but 2.6% or so of the library.
VLA-4 inh: inhibition in a human VLA-4 binding assay; P13612; VLA-4 expressing cells, ligand binding flow cytometry; inhibition, % (about 7 µM as worked out from the volumes in the protocol); 0.2% of 330,000 active; AID 2557; in the data active = inhibition above about 50%
Target sequence (P13612 whole entry, looked up): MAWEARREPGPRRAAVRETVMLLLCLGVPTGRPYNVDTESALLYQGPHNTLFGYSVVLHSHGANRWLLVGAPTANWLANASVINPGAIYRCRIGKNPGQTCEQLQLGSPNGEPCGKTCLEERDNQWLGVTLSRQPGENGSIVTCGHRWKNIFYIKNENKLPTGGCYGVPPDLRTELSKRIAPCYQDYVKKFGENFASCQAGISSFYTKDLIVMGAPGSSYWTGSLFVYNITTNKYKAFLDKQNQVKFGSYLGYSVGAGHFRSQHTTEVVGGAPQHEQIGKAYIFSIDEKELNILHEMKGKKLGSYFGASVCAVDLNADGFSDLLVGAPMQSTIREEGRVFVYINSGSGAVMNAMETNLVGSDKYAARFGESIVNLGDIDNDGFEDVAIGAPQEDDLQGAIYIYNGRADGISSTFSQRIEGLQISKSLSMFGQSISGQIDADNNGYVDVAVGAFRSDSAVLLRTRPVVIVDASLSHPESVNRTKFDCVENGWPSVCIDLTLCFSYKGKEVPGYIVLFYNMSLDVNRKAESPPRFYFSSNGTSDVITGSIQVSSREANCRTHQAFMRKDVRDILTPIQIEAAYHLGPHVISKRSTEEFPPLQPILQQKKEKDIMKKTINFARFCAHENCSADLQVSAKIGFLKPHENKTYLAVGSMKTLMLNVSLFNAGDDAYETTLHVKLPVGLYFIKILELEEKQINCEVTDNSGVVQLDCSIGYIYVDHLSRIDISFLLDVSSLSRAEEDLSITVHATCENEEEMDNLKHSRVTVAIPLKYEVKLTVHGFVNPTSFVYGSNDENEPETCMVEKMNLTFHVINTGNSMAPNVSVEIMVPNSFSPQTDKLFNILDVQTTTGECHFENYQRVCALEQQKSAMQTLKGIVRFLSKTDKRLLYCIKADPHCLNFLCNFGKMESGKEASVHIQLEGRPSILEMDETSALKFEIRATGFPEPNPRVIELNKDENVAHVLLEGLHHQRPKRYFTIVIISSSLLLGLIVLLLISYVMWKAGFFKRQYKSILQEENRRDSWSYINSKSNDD
Rce1 inhib: blocks yeast Ras-converting enzyme | Q03530 | yeast membranes, quenched prenylated peptide cleavage fluorescence | calls only | 0.27% of 290,000 active | AID 2563;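 active = fall in fluorescence gain of 50% or more versus controls, with final raw signal at or below 3038400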;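 also: plate controls were neutral control wells for no effect and wells lacking membranes for full effect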
Platelet DG rel: modulates dense granule release in human platelets | inhibition, %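 (compounds screened at 7.5 µM in platelet-rich plasma)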 | 0.22% of 300,000 active | human platelet-rich plasma, SFLLRN dense granule ATP release, luminescence;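 active = mean replicate score, as percent of positive control, at or above 50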
TAAR1 ag: human TAAR1 agonism | 0.99% of 360,000 active | activation, % at 3 µM | AID 624467 | Q96RJ0 | CHO RD-HGA16 TAAR1, Fluo-8 calcium fluorescence; vehicle wells 0%, saturating PEA agonist 100%;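 active = activation above the mean activation of all test compounds in the run plus 3 SD, cut at about 38% in these data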
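System: CHO RD-HGA16 cells carrying human TAAR1 plus Gα16; Incubation: 17-24 h seeding, 75 min 37 °C dye, 30 min RT; Measured by: Fluo-8 fluorescence, 5 s baseline then 140 s kinetic read; Control set: DMSO and PEA EC100; Replication: single well for each compound.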
TAAR1 antag: human TAAR1 antagonism; CHO RD-HGA16 TAAR1, Fluo-8 calcium fluorescence, antagonist; inhibition, % at 3 µM; 1.5% of 360,000 active; AID 624466;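 active = inhibition above a per-plate cutoff, the mean inhibition of test compounds on that plate plus 3 SD, cut at about 49% in these data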;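 also: 0% = DMSO plus EC80 beta-PEA response and 100% = DMSO alone without agonist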
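System: CHO RD-HGA16 cells bearing hTAAR1. Reagent: EC80 β-phenethylamine stimulus. Schedule: seeding 17-24 h prior, 75-min 37 °C, 30-min RT dye loading. Signal: Fluo-8 intracellular calcium dye fluorescence, real-time kinetic reads. Read-out: % inhibition from peak post-agonist over basal fluorescence ratio. Benchmarks: vehicle wells and EC80 agonist wells. Replicates: n of 1.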
* = called active by the depositor; i = inactive; ? = inconclusive; . = no result shown; + = active, no number.

SMILES	VLA-4 inh	Rce1 inhib	Platelet DG rel	TAAR1 ag	TAAR1 antag
Cc1[nH]c2ccccc2c1C(=O)CSc1nc2ccccc2[nH]1	-6.8	i	-1.7	14.1	54.6*
O=C(CCCn1c(=O)[nH]c2ccc(Br)cc2c1=O)NCc1ccc(Cl)cc1	-0.6	+	-1.9	8.3	-1.7
C[C@@H]1CN([C@H](C)CO)C(=O)CCCn2nncc2CO[C@H]1CN(C)Cc1cccc2c1OCCCO2	.	.	.	3.2	2.8
COc1ccc(C2C(C(C)=O)=C(C)N=c3s/c(=C\c4cc(C)n(C)c4C)c(=O)n32)c(OC)c1 (centres undefined)	-144.7	i	-0.5	41.3*	29.9
Cn1c(=O)c2c(nc(SCCN3CCOCC3)n2Cc2ccccc2Cl)n(C)c1=O	-0.8	i	62.6*	2.1	-23.4
CCCCNC(=O)C(CC)Sc1nc2sc(C(=O)OC)c(C)c2c(=O)n1N (centres undefined)	1.1	+	0.2	9.8	-6.9
Cn1c(=O)c2cc(NC(=O)Nc3ccccc3)ccc2n1Cc1ccccc1	.	.	.	1.8	-6.0
CCC(=O)c1ccc(OC(=O)Cc2ccc(OC)cc2)cc1	11.0	i	-8.2	3.8	-22.0
O=C(C[n+]1ccc(/C=C/c2ccccc2)cc1)c1ccc2c(c1)OCCO2	4.6	i	-2.5	43.5*	-5.9
O=C(/C=C/Nc1ccc(F)cc1Br)c1ccccc1	6.4	i	52.3*	0.9	-35.6
CCCS(=O)(=O)NC(=O)C1(C)CCCN(C(=O)c2cccc(C(F)(F)F)c2)C1 (centres undefined)	.	.	.	2.2	-33.9
O=C(Nc1cccc(O)c1)c1noc2c1CCc1ccccc1-2	2.1	i	50.8*	12.9	20.6
COc1cccc(C(=O)/C=C/Nc2cccc(O)c2)c1	-10.2	i	67.6*	.	.
O=C(CCNS(=O)(=O)c1ccc2[nH]c(=O)oc2c1)NCc1ccccc1	4.5	+	10.8	0.5	-21.1
Cn1c2ccccc2c(=O)c2cc(C#Cc3ccc(N)cc3)ccc21	3.0	i	0.8	13.3	48.6*
O=C(Cc1c[nH]c2ccccc12)Nc1ccc(Nc2cccnc2)c(-c2ccc(Oc3ccccc3)cc2)c1	.	.	.	1.9	30.5
Cc1ccsc1/C=C1\CCc2ccccc2C1=O	12.1	i	63.6*	-1.1	-5.3
CCCCn1c(=O)[nH]c2nc3cc(NC(C)=O)ccc3nc2c1=O	-49.0	i	2.4	1.7	-17.2
O=C(Nc1cccc(NC(=O)c2ccccc2Cl)c1)c1ccc([N+](=O)[O-])o1	-1.6	i	3.0	17.3	55.1*
COc1cc(/C=C2/CC/C(=C/c3ccc(O)c(OC)c3)C2=O)ccc1O	-67.9	i	0.3	40.1*	67.4*
COc1ccc2[nH]cc(C(=O)NCCc3ccccc3)c(=O)c2c1	-1.5	i	6.5	15.4	16.2
O=C(NCC1CCN(C(=O)C(=O)c2cc3ccccc3o2)CC1)c1ccc2c(c1)OCC2	.	.	.	3.7	-28.7
O=C(Nc1ccc2c(c1)OCCO2)C(=O)c1c[nH]c2ccccc12	-2.9	i	18.8	9.4	53.8*
Cc1nn(-c2ccccc2)c(C)c1NC(=O)COC(=O)c1ccc(S(=O)(=O)C(F)F)cc1	-4.1	i	-1.8	16.0	48.6*
COc1ccc(CNS(=O)(=O)c2ccc(-c3ccc(=O)[nH]n3)o2)cc1	16.9	i	-2.8	0.6	-9.2
SMILES	VLA-4 inh	Rce1 inhib	Platelet DG rel	TAAR1 ag	TAAR1 antag
CC(C)Sc1ncnc2[nH]ncc12	.	.	.	0.6	7.1
Cc1cccc(N2C(=O)C3CCCN3C2=S)c1 (centres undefined)	33.1	i	-3.2	-0.8	4.1
Cc1ccc(S(=O)(=O)NC(C(=O)Oc2ccc3c(C)c(Cl)c(=O)oc3c2)c2ccccc2)cc1 (centres undefined)	5.2	i	-3.8	5.2	12.5
Cc1c(C(=O)N2CCc3ccccc3C2)oc2ccc(S(=O)(=O)N3CCCCCC3)cc12	-3.3	i	15.3	41.7*	-1.1
Cc1ccc(NC(=O)COc2ccc(N(C)C(=O)C(C)(C)C)cc2)cc1S(=O)(=O)N1CCCCC1	48.7	.	.	10.2	51.9*
C[C@H]1CN([C@@H](C)CO)C(=O)c2cc(Br)cnc2O[C@@H]1CN(C)C(=O)C1CCC1	.	.	.	2.1	-9.2
Cc1nn(C)cc1CNC(=O)C1CCC(=O)N(CC2CCCCC2)C1 (centres undefined)	-15.0	i	55.8*	1.7	-7.3
Cc1cc(C)cc(N=Cc2[nH]c3ccc(Br)c(Cl)c3c2O)c1	i	i	3.1	23.9	11.1
COc1ccccc1/C=N/Nc1nncc2ccccc12	5.7	i	28.1	3.8	4.0
Cc1ccc(C)c(OCCC(=O)NNC(=O)c2cc(C)oc2C)c1	3.2	.	.	6.8	2.5
Cc1ccc2c3c(cccc13)-c1ccccc1C2=O	-3.5	i	3.0	1.9	11.0
COc1ccccc1N1CCN(S(=O)(=O)CCNC(=O)C23CC4CC(CC(C4)C2)C3)CC1	37.2	i	-7.9	16.3	57.9*
CCc1nc2ccc(C(=O)Nc3cccc(OCC(=O)N(C)C)c3)cn2c1N(C)Cc1cc2ccccc2s1	.	.	.	9.1	71.2*
O=C(O)CCC(=O)Nc1ccc(-c2nc3ccc(C(=O)c4ccccc4)cc3[nH]2)cc1	10.9	i	-4.6	15.4	-3.3
COc1cc(/C=N/NC(=O)c2nonc2C)ccc1O	3.7	i	53.0*	3.1	-6.9
Cc1ccccc1OCC(=O)OCC(=O)NC1CC1	6.7	.	.	12.2	-14.2
Cc1ccc(-c2nc3ccccc3[nH]2)s1	-4.9	?	59.0*	2.2	9.4
CN(CC(=O)Nc1n[nH]c(=S)s1)S(=O)(=O)c1cccc2cccnc12	10.2	i	-3.4	4.2	4.4
COc1ccc(C2C(C(C)=O)=C(C)N=c3s/c(=C\c4ccco4)c(=O)n32)c(OC)c1 (centres undefined)	12.7	i	-2.2	9.0	3.0
COc1cccc(CNC(=O)COc2cc3c(c4oc(=O)cc(C)c24)CCC(C)(C)O3)c1	-29.6	i	-3.2	1.2	57.8*
Cn1cc([C@]2(O)C(=O)Nc3ccc(OC(F)(F)F)cc32)c2ccccc21	.	.	.	41.2*	39.5
C[C@H](CO)N1C[C@H](C)[C@H](CN(C)C(=O)Nc2ccc(F)cc2)Oc2c(NC(=O)c3ccc(-c4nccs4)cc3)cccc2C1=O	-0.5	.	.	21.4	54.0*
COc1cccc(-c2cnc3c(NC(C)=O)cc(-c4ccc(OC)c(OC)c4)cn23)c1	.	.	.	2.5	-19.9
N#Cc1cc(F)cc(OCCCN2CCC(C(O)(c3ccccc3)c3ccccc3)CC2)c1	.	.	.	24.0	32.6
O=C(Nc1ccn(Cc2ccccc2F)n1)c1ccc(COc2ccccc2Cl)cc1	4.7	i	-3.8	8.9	54.9*
